Assay results from ChEMBL document CHEMBL1765066, “Role of metalation in the topoisomerase IIα inhibition and antiproliferation activity of a series of α-heterocyclic-N4-substituted thiosemicarbazones and their Cu(II) complexes” (J Med Chem, 2011).
pIC50: −log10 of the molar value. Activity calls are given as the source filed them. The calls are words filed in the database; no cut-off is given here.

Key:
[1] = biological target: T1, DNA topoisomerase 2-alpha (Homo sapiens, UniProt P11388); assay: Inhibition of human topoisomerase 2 alpha-mediated relaxation of supercoiled pHOT DNA at 100 uM after 30 mins by agarose gel electrophoresis
T1 sequence (P11388 whole entry): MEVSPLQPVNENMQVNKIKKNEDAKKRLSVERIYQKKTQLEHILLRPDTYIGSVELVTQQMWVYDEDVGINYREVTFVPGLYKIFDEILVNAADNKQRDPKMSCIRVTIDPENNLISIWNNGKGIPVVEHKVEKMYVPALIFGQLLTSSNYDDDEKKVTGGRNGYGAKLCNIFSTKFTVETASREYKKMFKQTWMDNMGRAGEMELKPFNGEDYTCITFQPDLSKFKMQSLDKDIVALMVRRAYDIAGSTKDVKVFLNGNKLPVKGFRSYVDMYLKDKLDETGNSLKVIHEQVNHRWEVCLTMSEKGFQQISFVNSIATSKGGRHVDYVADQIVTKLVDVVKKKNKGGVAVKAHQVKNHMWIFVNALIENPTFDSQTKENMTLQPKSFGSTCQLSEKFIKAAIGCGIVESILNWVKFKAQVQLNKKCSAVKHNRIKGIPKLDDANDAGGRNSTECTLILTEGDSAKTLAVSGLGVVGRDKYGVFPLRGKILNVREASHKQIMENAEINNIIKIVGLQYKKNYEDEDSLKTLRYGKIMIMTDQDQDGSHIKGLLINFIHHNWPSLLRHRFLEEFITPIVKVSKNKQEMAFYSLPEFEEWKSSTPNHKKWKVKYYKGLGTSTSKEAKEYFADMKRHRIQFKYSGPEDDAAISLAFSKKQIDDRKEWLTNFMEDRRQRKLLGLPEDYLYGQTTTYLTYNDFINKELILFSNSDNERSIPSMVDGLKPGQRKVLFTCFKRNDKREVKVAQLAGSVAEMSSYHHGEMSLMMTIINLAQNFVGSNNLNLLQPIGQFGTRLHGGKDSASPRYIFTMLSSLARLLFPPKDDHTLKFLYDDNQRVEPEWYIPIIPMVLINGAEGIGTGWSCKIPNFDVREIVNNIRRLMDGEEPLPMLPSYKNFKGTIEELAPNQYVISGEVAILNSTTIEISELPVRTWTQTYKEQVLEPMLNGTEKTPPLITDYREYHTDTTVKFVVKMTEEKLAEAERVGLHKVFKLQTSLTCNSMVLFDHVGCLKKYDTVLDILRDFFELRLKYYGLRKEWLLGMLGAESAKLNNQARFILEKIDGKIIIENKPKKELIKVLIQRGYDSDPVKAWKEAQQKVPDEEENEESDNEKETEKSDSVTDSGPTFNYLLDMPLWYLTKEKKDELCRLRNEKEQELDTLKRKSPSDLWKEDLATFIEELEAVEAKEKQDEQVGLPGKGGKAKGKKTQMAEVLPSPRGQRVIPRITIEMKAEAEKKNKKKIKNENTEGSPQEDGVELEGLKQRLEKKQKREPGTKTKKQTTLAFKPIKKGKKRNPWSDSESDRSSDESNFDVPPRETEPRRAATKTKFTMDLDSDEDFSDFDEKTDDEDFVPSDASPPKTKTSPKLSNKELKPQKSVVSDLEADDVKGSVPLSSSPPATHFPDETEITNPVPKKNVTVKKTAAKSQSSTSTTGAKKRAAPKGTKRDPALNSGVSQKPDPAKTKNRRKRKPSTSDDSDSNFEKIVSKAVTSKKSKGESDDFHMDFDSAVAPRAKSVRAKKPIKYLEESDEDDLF
Method in brief: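 Single-concentration gel run at 100 μM drug, added from DMSO stock. Commercial human topo IIα (~2 units) with supercoiled pHOT DNA in reaction buffer (20 μL final), 37 °C for 30 min. The reaction was stopped with SDS plus proteinase K (37 °C, 15 min) and electrophoresed on 1% agarose (5 h, 5 V/cm). Gels were ethidium bromide pre- or post-stained and scored for supercoiled, relaxed and linear DNA.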

[2] = biological target: T1, DNA topoisomerase 2-alpha; assay: Inhibition of human topoisomerase 2 alpha-mediated relaxation of supercoiled pHOT DNA after 30 mins by agarose gel electrophoresis
SK-BR-3 = assay: Growth inhibition against human SK-BR-3 cells after 24 hrs by MTT assay; format: functional; conditions: SK-BR-3, 24 h
Method in brief: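 SK-BR-3 cells in DMEM:F-12 (1:1) with 10% fetal calf serum, L-glutamine, nonessential amino acids and penicillin/streptomycin were seeded at 20 000 cells/well overnight. Drug was added in fresh medium (500 μM to 10 nM) for 24 h at 37 °C/5% CO2. MTT was added for 3 h, detergent solubilization ran overnight at room temperature, then absorbance was read. Values were normalized to untreated wells; GI50 from a sigmoidal fit; triplicate.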

Compound | inhibition [1] | pIC50 [2] | GI50 (SK-BR-3) [µM]
CC(C)NC(=S)N/N=C/c1ccccn1 | inactive | < 4.00 | 7.7
S=C(N/N=C/c1ccccn1)N1CCCC1 | inactive | < 4.00 | 4.3
C=CCNC(=S)N/N=C(\C)c1ccccn1 | inactive | < 4.00 | 6.1
CNC(=S)N/N=C/c1ccccn1 | Active | 4.12 | 7.1
N/C(S)=N/N=C/c1ccccn1 | inactive | < 4.00 | 7.4
CNC(=S)N/N=C(\C)c1ccccn1 | Active | 4.04 | 5.5
CCNC(=S)N/N=C/c1ccccn1 | Active | 4.03 | 6.3
S=C(NCc1ccccc1)N/N=C/c1ccccn1 | inactive | < 4.00 | 4.6
CCNC(=S)N/N=C(\C)c1ccccn1 | Active | 4.10 | 5.9
C/N=C(\S)N/N=C(\C)c1cnccn1 | inactive | < 4.00 | 7.9
C=CCNC(=S)N/N=C/c1ccccn1 | inactive | < 4.00 | 8.1
